Reference: paper PMC9673105 (Poultry Science, 2022)
Read-outs that look alike come from different tables or passages of the source.

Legend:
human GALR2 = conditions: ref Kim et al., 2014, Cohen et al., 2020; cited from earlier work
zebrafish GALR2a = conditions: ref Kim et al., 2014, Cohen et al., 2020; cited from earlier work
mice = conditions: cited from earlier work
[1] = tested on: hypothalamic neuropeptides; conditions: zebrafish; ref Zheng et al., 2017; cited from earlier work
tilapia GALR2b = conditions: ref Kim et al., 2014, Cohen et al., 2020; cited from earlier work
[2] = tested on: luteinizing hormone (LH) release; conditions: ewe; ref Lomet et al., 2020; cited from earlier work
goldfish = conditions: injection, ref Wong et al., 2013; cited from earlier work
Xenopus GALR2b = conditions: ref Kim et al., 2014, Cohen et al., 2020; cited from earlier work
GALR1 = conditions: ref Kim et al., 2014, cited from earlier work
GALR2 = conditions: mouse; ref Lin et al., 2015; cited from earlier work
[3] = tested on: hypothalamic neuropeptides; conditions: orange-spotted grouper; ref Li et al., 2016; cited from earlier work
zebrafish GALR2b = conditions: ref Kim et al., 2014, Cohen et al., 2020; cited from earlier work
[4] = tested on: hypothalamic neuropeptides; conditions: mouse; ref Lv et al., 2020; cited from earlier work
Siberian sturgeon = conditions: ref Tian et al., 2020, cited from earlier work
POMC = experiment: Hypothalamic POMC mRNA; type: in vivo; conditions: chicken
Outline: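 3-wk-old male chicks, randomized into four groups (N ≥ 3), given test peptide intravenously at 10, 50 or 100 ng/g BW, or PBS as control. Hypothalami collected 6, 12 and 24 h post-injection. EvaGreen qRT-PCR with melting-curve and agarose-gel specificity checks. mRNA normalised to β-actin and expressed as fold of PBS group. One-way ANOVA with Dunnett's test.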

human GALR3 = conditions: ref Kim et al., 2014, Cohen et al., 2020; cited from earlier work
[5] = tested on: hypothalamic neuropeptides; conditions: goldfish; ref Wong et al., 2013; cited from earlier work
tilapia GALR2a = conditions: ref Kim et al., 2014, Cohen et al., 2020; cited from earlier work
[6] = cited from earlier work
Xenopus GALR3 = conditions: ref Kim et al., 2014, Cohen et al., 2020; cited from earlier work

Q: With “SPX: Spexin, novel neuropeptide; mature peptide with 14 amino acid residues, of various species in cited literature” as the substance, how does the receptor activation (human GALR2) read?
A: Its receptor activation is “could activate”.

Q: What about the receptor activation (zebrafish GALR2a) of the same substance?
A: Its receptor activation is “could activate”.

Q: What about the feeding (mice; intraperitoneal (IP) injection, ref Lv et al., 2020, Wong et al., 2021b) of the same substance?
A: The feeding was “feeding inhibition”.

Q: And the feed intake (mice; peripheral, ref Lv et al., 2020)?
A: The feed intake was “suppresses feed intake”.

Q: What about the POMC expression [1] of the same substance?
A: Its POMC expression is “could elevate POMC expression”.

Q: What about the receptor activation (tilapia GALR2b) of the same substance?
A: The receptor activation was “could activate”.

Q: And the “basal and KISS-induced luteinizing hormone (LH) release” value [2]?
A: Its value is “does not impact”.

Q: What about the feed consumption (goldfish) of the same substance?
A: Its feed consumption is “observably decreased”.

Q: And the receptor activation (Xenopus GALR2b)?
A: The receptor activation was “could activate”.

Q: And the receptor activation (GALR1; GALR1, Cohen et al., 2020)?
A: The receptor activation was “not GALR1”.

Q: And the “activation of GALR1” value (GALR1)?
A: Its value is “incompetent in activating GALR1”.

Q: And the “bowel movement via SPX-dependent GALR2 activation” value (GALR2)?
A: Its value is “could enhance bowel movement”.

Q: What about the POMC expression [3] of the same substance?
A: Its POMC expression is “could elevate POMC expression”.

Q: And the receptor activation (zebrafish GALR2b)?
A: Its receptor activation is “could activate”.

Q: And the “POMC mRNA level” value [4]?
A: The value was “failed to change the mRNA level of POMC”.

Q: What about the feed consumption (Siberian sturgeon; injection) of the same substance?
A: The feed consumption was “observably decreased”.

Q: What about the feeding (Siberian sturgeon; intraperitoneal (IP) injection) of the same substance?
A: Its feeding is “feeding inhibition”.

Q: What about the “POMC mRNA level (in words)” value (POMC) of the same substance?
A: The value was “failed to change the mRNA level of POMC”.

Q: What about the receptor activation (human GALR3) of the same substance?
A: The receptor activation was “could activate”.

Q: What about the POMC expression [5] of the same substance?
A: Its POMC expression is “could elevate POMC expression”.

Q: And the receptor activation (tilapia GALR2a)?
A: Its receptor activation is “could activate”.

Q: What about the body weight ([6]; rodents with diet-induced obesity, ref Walewski et al., 2014) of the same substance?
A: Its body weight is “lose weight”.

Q: And the body weight ([6]; rodents, ref Kolodziejski et al., 2021)?
A: The body weight was “weight loss”.

Q: And the receptor activation (Xenopus GALR3)?
A: The receptor activation was “could activate”.
